Test results reported in ChEMBL document CHEMBL4396907, “Structure-activity relationship study and biological evaluation of SAC-Garlic acid conjugates as novel anti-inflammatory agents” (Eur J Med Chem, 2019).
pIC50: −log10 of the molar value. The source made the active and inactive calls. No cut-off for these calls is given here.

How the values were obtained:
Toll-like receptor 2 = Toll-like receptor 2 (Mus musculus, UniProt Q9QUN7); test: Antagonist activity at TLR2 in mouse RAW264.7 cells assessed as PAM3CSK4-induced NO production measured after 24 hrs by Griess assay; type: cell-based
Procedure, shortened: (§1)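 RAW 264.7 cells in DMEM/10% FBS/pen-strep, 80,000 per well, preincubated 24 h at 37 °C, 5% CO2. Nonadherent cells removed, medium changed to plain DMEM. Cells co-treated with compound and 200 ng/mL Pam3CSK4 for 24 h. Nitrite in supernatant measured by modified Griess reagent (sulfanilic acid/phosphoric acid, then naphthylethylenediamine), read at OD560. Triplicate.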

[1] = target: Toll-like receptor 2 (Mus musculus) (UniProt Q9QUN7); test: Antagonist activity at TLR2 in mouse RAW264.7 cells assessed as PAM3CSK4-induced NO production at 150 uM measured after 24 hrs by Griess assay; type: cell-based; procedure, shortened: as §1
[2] = target: Toll-like receptor 2 (Homo sapiens) (UniProt O60603); test: Inhibition of TLR2 in human HEK-Blue hTLR2 cells assessed as suppression of PAM3CSK4-induced SEAP signaling after 24 hrs by quanti-blue assay; type: cell-based
Procedure, shortened: (§2)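 HEK-Blue hTLR2 cells (human TLR2, CD14 and NF-κB/AP-1-driven SEAP reporter), 4×10^4 per well, grown 24 h in DMEM/10% FBS. Changed to plain DMEM with compound (0–100 µM) plus 20 ng/ml Pam3CSK4 (TLR1/2) or 20 ng/ml Pam2CSK4 (TLR2/6) for 24 h. Supernatant SEAP read with QUANTI-Blue at 37 °C, OD620 after 15–30 min. Mean ± SD of three independent experiments.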

TLR2/TLR6 (Homo sapiens) = TLR2/TLR6 (Homo sapiens) (UniProt O60603+Q9Y2C9); test: Inhibition of PAM2CSK4-induced TLR2/6 activation in human HEK-Blue hTLR2 cells; type: cell-based; procedure, shortened: as §2
[3] = target: Toll-like receptor 2 (Homo sapiens) (UniProt O60603); test: Inhibition of TLR2 in human PBMC cells assessed as PAM2CSK4-induced TLR2/6 heterodimerization formation by immunoprecipitation assay; type: cell-based
Procedure, shortened: (§3)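 Human PBMC, 10^6 cells/mL, given vehicle, Pam3CSK4 (50 ng/mL) or Pam2CSK4 (50 ng/mL) with compound for 24 h. Lysates incubated with anti-TLR2 overnight at 4 °C, then protein A agarose for 4 h. Beads washed three times and boiled in SDS buffer. Immunoprecipitates blotted for TLR1, TLR2, TLR6 and MyD88.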

[4] = target: Toll-like receptor 2 (Homo sapiens) (UniProt O60603); test: Inhibition of TLR2 in human PBMC cells assessed as decrease in PAM3CSK4 induced TNF-alpha expression at 12.5 uM measured after 24 hrs by ELISA relative to control; type: cell-based
Procedure, shortened: (§4)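 RAW 264.7 cells or human PBMC, 1×10^6 per well in DMEM/10% FBS/pen-strep, treated with compound plus 50 ng/ml Pam3CSK4 for 24 h at 37 °C. Supernatants frozen at −80 °C. TNF-α measured by sandwich ELISA against recombinant standards, triplicate samples. Mean ± SD, three independent experiments.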

[5] = Inhibition of PAM3CSK4-induced TLR2 expression in human HEK-Blue Htlr2 cells at 12.5 uM by Western blot analysis relative to control; type: functional; conditions: HEK-Blue hTLR2, read-out: INH
Procedure, shortened: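 HEK-Blue hTLR2 cells, 1.5×10^6 per well, grown 24 h, then in plain DMEM with compound and 50 ng/mL Pam3CSK4 for 24 h. Lysed in RIPA/PMSF. Equal lysate amounts run on SDS-PAGE and transferred to nitrocellulose. Blocked in 5% milk, probed overnight at 4 °C with anti-TLR2, then HRP secondary.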

[6] = target: Toll-like receptor 2 (Homo sapiens) (UniProt O60603); test: Inhibition of TLR2 in human PBMC cells assessed as PAM2CSK4-induced TLR2/Myd88 heterodimerization formation by immunoprecipitation assay; type: cell-based; procedure, shortened: as §3
[7] = target: Toll-like receptor 3 (Homo sapiens) (UniProt O15455); test: Inhibition of Poly:IC-induced TLR3 activation in human HEK-Blue hTLR3 cells; type: cell-based
Procedure, shortened: (§5)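 HEK-Blue hTLR4 or hTLR3 reporter cells, 4×10^4 per well, grown 24 h, then switched to plain DMEM with compound (0–50 µM). Stimulant was 20 ng/ml LPS for hTLR4 and 20 µg/ml Poly:IC for hTLR3, for 24 h. Supernatant SEAP measured by QUANTI-Blue at OD620. Vehicle as negative control. Three independent experiments.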

[8] = target: Toll-like receptor 2 (Mus musculus) (UniProt Q9QUN7); test: Inhibition of TLR2 in mouse RAW264.7 cells assessed as decrease in PAM3CSK4 induced TNF-alpha expression measured after 24 hrs by ELISA; type: cell-based; procedure, shortened: as §4
[9] = target: Toll-like receptor 2 (Homo sapiens) (UniProt O60603); test: Inhibition of TLR2 in human THP1 assessed as decrease in PAM3CSK4 induced TNF-alpha expression measured after 4 hrs by ELISA
[10] = target: Toll-like receptor 2 (Homo sapiens) (UniProt O60603); test: Inhibition of TLR2 in human PBMC cells assessed as PAM3CSK4-induced TLR2/Myd88 heterodimerization formation by immunoprecipitation assay; type: cell-based; procedure, shortened: as §3
[11] = target: Toll-like receptor 2 (Homo sapiens) (UniProt O60603); test: Inhibition of TLR2 in human HEK-Blue hTLR2 cells assessed as suppression of PAM3CSK4-induced SEAP signaling at 25 uM after 24 hrs by quanti-blue assay relative to control; type: cell-based; procedure, shortened: as §2
RAW264.7 = test: Cytotoxicity against mouse RAW264.7 cells assessed as effect on cell viability at 6.25 to 100 uM cotreated with PAM3CSK4 measured after 24 hrs by MTT assay; type: cell-based; conditions: raw264.7, 24 h
Procedure, shortened: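 RAW 264.7 cells, 80,000 per well, grown 24 h in DMEM/10% FBS/pen-strep. Medium then switched to plain DMEM containing compound plus Pam3CSK4 (final 200 ng/ml) for 24 h. MTT (5 mg/ml stock in PBS) added for 4 h, formazan dissolved in DMSO, absorbance read at 450 nm.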

[12] = target: Toll-like receptor 4 (Homo sapiens) (UniProt O00206); test: Inhibition of LPS-induced TLR4 activation in human HEK-Blue hTLR4 cells; type: cell-based; procedure, shortened: as §5
[13] = target: Toll-like receptor 2 (Mus musculus) (UniProt Q9QUN7); test: Inhibition of TLR2 in mouse RAW264.7 cells assessed as decrease in PAM3CSK4 induced TNF-alpha expression at 25 uM measured after 24 hrs by ELISA relative to control; type: cell-based; procedure, shortened: as §4
[14] = target: Toll-like receptor 1/2 (Homo sapiens) (UniProt O60603+Q15399); test: Inhibition of PAM3CSK4-induced TLR1/2 activation in human HEK-Blue hTLR2 cells; type: cell-based; procedure, shortened: as §2
[15] = target: Toll-like receptor 2 (Homo sapiens) (UniProt O60603); test: Inhibition of TLR2 in human PBMC cells assessed as PAM3CSK4-induced TLR1/2 heterodimerization formation by immunoprecipitation assay; type: cell-based; procedure, shortened: as §3

Toll-like receptor 2 (Homo sapiens), sequence (O60603 whole entry): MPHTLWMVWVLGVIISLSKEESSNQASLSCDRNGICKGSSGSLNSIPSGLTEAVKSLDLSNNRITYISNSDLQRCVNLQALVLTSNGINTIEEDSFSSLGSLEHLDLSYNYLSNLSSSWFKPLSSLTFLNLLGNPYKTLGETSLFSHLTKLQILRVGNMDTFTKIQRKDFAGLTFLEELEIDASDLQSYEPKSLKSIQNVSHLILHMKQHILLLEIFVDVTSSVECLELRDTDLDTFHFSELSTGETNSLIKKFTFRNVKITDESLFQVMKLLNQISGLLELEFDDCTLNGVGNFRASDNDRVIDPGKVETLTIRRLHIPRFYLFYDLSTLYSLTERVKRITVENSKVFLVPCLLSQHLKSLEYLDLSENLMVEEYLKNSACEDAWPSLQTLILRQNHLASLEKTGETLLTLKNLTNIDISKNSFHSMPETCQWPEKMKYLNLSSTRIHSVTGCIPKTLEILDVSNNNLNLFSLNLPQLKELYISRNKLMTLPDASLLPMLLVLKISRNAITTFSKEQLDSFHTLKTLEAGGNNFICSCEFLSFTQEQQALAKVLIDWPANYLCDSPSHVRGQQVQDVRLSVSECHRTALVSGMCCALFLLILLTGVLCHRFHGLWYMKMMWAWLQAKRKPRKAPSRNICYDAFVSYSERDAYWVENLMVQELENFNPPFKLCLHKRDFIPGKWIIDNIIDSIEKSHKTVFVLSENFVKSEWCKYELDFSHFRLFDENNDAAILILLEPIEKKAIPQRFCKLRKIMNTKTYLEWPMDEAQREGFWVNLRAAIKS
Toll-like receptor 2, sequence (Q9QUN7 whole entry): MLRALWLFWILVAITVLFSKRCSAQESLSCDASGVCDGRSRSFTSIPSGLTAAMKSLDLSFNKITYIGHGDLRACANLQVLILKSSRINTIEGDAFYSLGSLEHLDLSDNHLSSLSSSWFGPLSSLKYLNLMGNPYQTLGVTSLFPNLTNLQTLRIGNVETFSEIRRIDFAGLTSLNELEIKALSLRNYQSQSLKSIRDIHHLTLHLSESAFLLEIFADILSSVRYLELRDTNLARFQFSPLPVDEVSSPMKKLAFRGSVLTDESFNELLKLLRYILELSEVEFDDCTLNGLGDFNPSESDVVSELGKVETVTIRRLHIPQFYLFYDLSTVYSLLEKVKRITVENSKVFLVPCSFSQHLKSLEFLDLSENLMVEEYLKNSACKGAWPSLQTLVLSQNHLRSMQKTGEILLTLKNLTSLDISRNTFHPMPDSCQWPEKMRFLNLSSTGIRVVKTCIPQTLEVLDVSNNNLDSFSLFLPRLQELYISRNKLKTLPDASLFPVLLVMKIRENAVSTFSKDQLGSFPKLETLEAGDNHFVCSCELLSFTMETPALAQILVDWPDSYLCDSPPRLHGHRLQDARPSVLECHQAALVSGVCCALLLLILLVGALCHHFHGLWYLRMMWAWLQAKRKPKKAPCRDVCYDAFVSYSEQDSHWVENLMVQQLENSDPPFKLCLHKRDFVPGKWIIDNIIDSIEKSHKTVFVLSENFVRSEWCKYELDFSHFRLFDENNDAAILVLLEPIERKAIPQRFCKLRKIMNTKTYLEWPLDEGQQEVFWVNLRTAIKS
Toll-like receptor 2 (Mus musculus), sequence (Q9QUN7 whole entry): as above
Toll-like receptor 4 (Homo sapiens), sequence (O00206 whole entry): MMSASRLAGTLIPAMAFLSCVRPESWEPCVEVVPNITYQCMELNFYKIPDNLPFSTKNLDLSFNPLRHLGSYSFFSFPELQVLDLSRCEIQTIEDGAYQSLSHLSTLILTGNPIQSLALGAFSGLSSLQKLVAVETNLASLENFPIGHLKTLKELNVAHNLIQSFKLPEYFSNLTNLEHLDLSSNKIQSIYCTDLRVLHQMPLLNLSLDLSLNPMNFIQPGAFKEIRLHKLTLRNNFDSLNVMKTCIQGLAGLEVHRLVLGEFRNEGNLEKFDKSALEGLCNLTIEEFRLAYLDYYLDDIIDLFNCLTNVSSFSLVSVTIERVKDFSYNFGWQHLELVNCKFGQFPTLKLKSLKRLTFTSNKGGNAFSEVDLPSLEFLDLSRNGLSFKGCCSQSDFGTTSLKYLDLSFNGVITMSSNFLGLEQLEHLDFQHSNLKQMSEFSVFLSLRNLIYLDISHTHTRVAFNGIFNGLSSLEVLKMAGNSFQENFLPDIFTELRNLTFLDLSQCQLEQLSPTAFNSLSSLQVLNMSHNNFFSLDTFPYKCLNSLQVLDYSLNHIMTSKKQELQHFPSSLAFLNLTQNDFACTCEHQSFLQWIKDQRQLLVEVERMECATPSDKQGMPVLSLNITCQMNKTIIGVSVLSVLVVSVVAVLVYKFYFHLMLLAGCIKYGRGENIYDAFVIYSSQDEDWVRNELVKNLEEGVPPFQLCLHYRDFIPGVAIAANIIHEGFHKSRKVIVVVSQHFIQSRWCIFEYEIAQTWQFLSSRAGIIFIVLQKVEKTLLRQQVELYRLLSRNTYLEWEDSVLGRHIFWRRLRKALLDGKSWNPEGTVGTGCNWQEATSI
Toll-like receptor 3 (Homo sapiens), sequence (O15455 whole entry): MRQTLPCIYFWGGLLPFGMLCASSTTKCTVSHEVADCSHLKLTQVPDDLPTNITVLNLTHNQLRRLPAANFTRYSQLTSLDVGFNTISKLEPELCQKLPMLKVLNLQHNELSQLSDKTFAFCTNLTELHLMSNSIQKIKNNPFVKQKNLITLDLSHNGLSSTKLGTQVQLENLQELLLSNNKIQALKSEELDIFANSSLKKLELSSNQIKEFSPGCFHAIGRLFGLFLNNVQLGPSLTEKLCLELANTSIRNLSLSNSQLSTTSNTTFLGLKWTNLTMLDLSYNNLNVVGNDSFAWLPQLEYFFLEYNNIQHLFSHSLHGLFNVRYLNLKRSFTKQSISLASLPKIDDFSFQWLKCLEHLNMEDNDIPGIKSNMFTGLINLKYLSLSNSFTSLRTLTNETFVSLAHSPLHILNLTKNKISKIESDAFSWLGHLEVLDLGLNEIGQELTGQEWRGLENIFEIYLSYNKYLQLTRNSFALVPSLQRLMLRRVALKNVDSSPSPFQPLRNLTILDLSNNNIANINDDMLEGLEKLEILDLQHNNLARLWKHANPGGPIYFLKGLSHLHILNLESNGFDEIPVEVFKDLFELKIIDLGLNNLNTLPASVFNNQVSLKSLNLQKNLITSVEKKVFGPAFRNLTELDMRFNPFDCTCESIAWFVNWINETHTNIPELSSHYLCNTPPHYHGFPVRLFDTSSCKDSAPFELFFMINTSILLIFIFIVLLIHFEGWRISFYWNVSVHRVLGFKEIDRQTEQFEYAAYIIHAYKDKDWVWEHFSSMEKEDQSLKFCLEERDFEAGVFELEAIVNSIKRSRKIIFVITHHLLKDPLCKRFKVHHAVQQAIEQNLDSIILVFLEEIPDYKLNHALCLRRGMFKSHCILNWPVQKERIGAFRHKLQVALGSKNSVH

| SMILES | pIC50 (Toll-like receptor 2) | further results |
| --- | --- | --- |
| C#CCSC[C@H](N)C(=O)O | – | Activity [1]: inactive |
| C=CCCCSC[C@H](NC(=O)c1cc(OC)c(OC)c(OC)c1)C(=O)OC | 4.65 | inhibition [2]: Dose-dependent effect; inhibition (TLR2/TLR6 (Homo sapiens)): Active; inhibition [3]: Active; inhibition [4]: > 95%; inhibition at 12.5 µM [5]: > 90%; inhibition [6]: Active; inhibition [7]: inactive; inhibition [8]: Dose-dependent effect; inhibition [9]: Active; inhibition [10]: Active; inhibition [11]: 50%; Activity (RAW264.7): Non-Toxic; inhibition [12]: inactive; inhibition [13]: 50%; inhibition [14]: Active; inhibition [15]: Active |
| C=CCSC[C@H](N)C(=O)OC | 4.26 | – |
| C=CCCCSC[C@H](N)C(=O)OC | 4.50 | – |
| COc1cc(C(=O)O)cc(OC)c1OC [3,4,5-TRIMETHOXYBENZOIC ACID] | 4.27 | – |
| C#CCSC[C@H](N)C(=O)OC | 4.03 | – |
| COC(=O)[C@H](CSCc1ccc(F)cc1)NC(=O)c1cc(OC)c(OC)c(OC)c1 | 4.54 | – |
| C=CCCCSC[C@H](N)C(=O)O | – | Activity [1]: inactive |
| COC(=O)[C@H](CSCc1ccccc1)NC(=O)c1cc(OC)c(OC)c(OC)c1 | 4.49 | – |
| C=CCSC[C@H](NC(=O)c1cc(OC)c(OC)c(OC)c1)C(=O)OC | 4.31 | – |
| C=CCSC[C@H](N)C(=O)O | – | inhibition [2]: inactive; Activity [1]: inactive |
| COC(=O)[C@@H](N)CSCc1ccc(F)cc1 | 4.00 | – |
| COC(=O)[C@H](CSCc1ccc(F)cc1)NC(=O)c1ccc(O)cc1 | 4.43 | – |
| C#CCSC[C@H](NC(=O)c1cc(OC)c(OC)c(OC)c1)C(=O)OC | 4.27 | – |
| O=C(O)c1cc(O)c(O)c(O)c1 [GALLIC ACID] | 4.16 | – |
| N[C@@H](CSCc1ccccc1)C(=O)O | – | Activity [1]: inactive |
| C=CCCSC[C@H](NC(=O)c1cc(OC)c(OC)c(OC)c1)C(=O)OC | 4.56 | – |
| C=CCCSC[C@H](N)C(=O)OC | 4.34 | – |
| N[C@@H](CSCc1ccc(F)cc1)C(=O)O | – | Activity [1]: inactive |
| C=CCCSC[C@H](N)C(=O)O | – | Activity [1]: inactive |
| C=CCCCSC[C@H](NC(=O)c1ccc(O)cc1)C(=O)OC | 4.28 | – |
| COC(=O)[C@@H](N)CSCc1ccccc1 | 3.93 | – |

The next lines start with results.

| pIC50 (Toll-like receptor 2) | SMILES | further results |
| --- | --- | --- |
| 4.22 | COC(=O)[C@H](CSCc1ccccc1)NC(=O)c1cc(O)c(O)c(O)c1 | – |
| 4.23 | C=CCSC[C@H](NC(=O)c1cc(O)cc(O)c1)C(=O)OC | – |
| 4.15 | C#CCSC[C@H](NC(=O)c1cc(O)c(O)c(O)c1)C(=O)OC | – |
| 4.28 | C=CCSC[C@H](NC(=O)c1cc(O)c(O)c(O)c1)C(=O)OC | – |
| 4.26 | C#CCSC[C@H](NC(=O)c1ccc(O)cc1)C(=O)OC | – |
| 4.42 | COC(=O)[C@H](CSCc1ccc(F)cc1)NC(=O)c1cc(O)cc(O)c1 | – |
| 4.39 | C=CCSC[C@H](NC(=O)c1ccc(O)cc1)C(=O)OC | – |
| 4.38 | C#CCSC[C@H](NC(=O)c1cc(O)cc(O)c1)C(=O)OC | – |
| 4.26 | C=CCCSC[C@H](NC(=O)c1ccc(O)cc1)C(=O)OC | – |
| 4.30 | COC(=O)[C@H](CSCc1ccc(F)cc1)NC(=O)c1cc(O)c(O)c(O)c1 | – |
| 4.24 | C=CCCSC[C@H](NC(=O)c1cc(O)c(O)c(O)c1)C(=O)OC | – |
| 4.45 | C=CCCSC[C@H](NC(=O)c1cc(O)cc(O)c1)C(=O)OC | – |
| 4.28 | COC(=O)[C@H](CSCc1ccccc1)NC(=O)c1ccc(O)cc1 | – |
| 4.30 | COC(=O)[C@H](CSCc1ccccc1)NC(=O)c1cc(O)cc(O)c1 | – |
| 4.41 | C=CCCCSC[C@H](NC(=O)c1cc(O)c(O)c(O)c1)C(=O)OC | – |
| 3.93 | O=C(O)c1ccc(O)cc1 [PARABEN] | – |
| 4.24 | C=CCCCSC[C@H](NC(=O)c1cc(O)cc(O)c1)C(=O)OC | – |
| 3.93 | O=C(O)c1cc(O)cc(O)c1 [3,5-DIHYDROXYBENZOIC ACID] | – |
